# Data as given in ChEMBL document CHEMBL1629654, “Breakthrough Aspergillus fumigatus and Candida albicans double infection during caspofungin treatment: laboratory characteristics and implication for susceptibility testing” (2009).
# Calls of active or inactive are those of the source. The calls are words filed in the database; no cut-off is given here.
# How the values were obtained:
# Candida tropicalis [1] = test: Antimicrobial activity against Candida tropicalis after 24 hrs by M27-A3 method; assay type: functional
# Candida albicans [2] = test: Antimicrobial activity against Candida albicans isolate R after 48 hrs by EUCAST microdilution method; assay type: functional
# Outline: (§1)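 EUCAST broth microdilution, plates read spectrophotometrically at 490 nm. MIC is the lowest dilution giving 50% growth inhibition. C. krusei […] control included in each run.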
# Pichia kudriavzevii [3] = test: Antimicrobial activity against Candida krusei after 48 hrs by NCCLS microdilution method; assay type: functional
# [4] = system: Meyerozyma guilliermondii; test: Antimicrobial activity against Candida guilliermondii after 24 hrs by M27-A3 method; assay type: functional
# Candida albicans [5] = test: Antimicrobial activity against Candida albicans isolate C after 24 hrs by microdilution method; assay type: functional
# Outline: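 Broth microdilution in microtiter plates, read spectrophotometrically at 490 nm. MIC taken as the lowest drug dilution giving 50% growth inhibition. C. krusei […] run as control in each run. Read at 24 h and 48 h; trailing growth noted at 48 h.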
# Debaryomyces hansenii [6] = test: Antimicrobial activity against Candida famata after 48 hrs by M27-A method
# Candida tropicalis [7] = test: Antimicrobial activity against Candida tropicalis after 48 hrs by broth microdilution method; assay type: functional
# Candida parapsilosis [8] = test: Antimicrobial activity against Candida parapsilosis after 48 hrs by 80% endpoint M27-A method; settings: Lodderomyces parapsilosis
# Candida albicans [9] = test: Antimicrobial activity against Candida albicans isolate R at 1 ug/ml grown on RPMI 1640 medium after 48 hrs by disk diffusion method; assay type: functional
# Outline: (§2)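 Disk diffusion on 90-mm RPMI 1640 with 2% glucose agar or on Mueller-Hinton agar. Plates were swabbed in three directions with a yeast suspension of 1–5 × 10^6 cells/ml. Paper disks (6 mm) held 1, 5 or 25 µg drug. Zone diameters were read at 24 and 48 h; values are means of two experiments.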
# Nakaseomyces glabratus [10] = test: Antimicrobial activity against Candida glabrata after 48 hrs by broth microdilution method; assay type: functional
# [11] = system: Meyerozyma guilliermondii; test: Antimicrobial activity against Candida guilliermondii after 48 hrs by NCCLS microdilution method; assay type: functional
# Candida albicans [12] = test: Antimicrobial activity against Candida albicans isolate S infected in NMRI mouse assessed as decrease in kidney bacterial burden at 6 mg/kg, ip measured on day 4; assay type: functional, organism-based; design: dose 6 mg/kg
# Pichia kudriavzevii [13] = test: Antimicrobial activity against Candida krusei after 48 hrs by Etest; assay type: functional
# Candida tropicalis [14] = test: Antimicrobial activity against Candida tropicalis after 48 hrs by NCCLS microdilution method; assay type: functional
# Candida albicans [15] = test: Antimicrobial activity against Candida albicans isolate R at 25 ug/ml grown on RPMI 1640 medium after 24 hrs by disk diffusion method; assay type: functional; outline: as §2
# Candida albicans [16] = test: Antimicrobial activity against Candida albicans isolate R at 2 ug/ml after 48 hrs by agar dilution method; assay type: functional, organism-based
# Outline: (§3)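 Agar dilution on Sabouraud agar with caspofungin at 0, 0.5, 1 and 2 per ml. Isolates were subcultured 2 days on CHROMagar. Suspensions of 1×10^6 to 5×10^6 CFU/ml in sterile water were diluted 1,500-fold, and approximately 3 to 15 cells were spread per agar surface. Growth or no growth was scored, with repeated testing.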
# Pichia kudriavzevii [17] = test: Antimicrobial activity against Candida krusei after 24 hrs by M27-A3 method; assay type: functional
# Candida tropicalis [18] = test: Antimicrobial activity against Candida tropicalis after 48 hrs by 80% endpoint M27-A2 method; assay type: functional
# Candida albicans [19] = test: Antimicrobial activity against Candida albicans after 48 hrs by 80% endpoint M27-A2 method; assay type: functional
# Candida albicans [20] = test: Antimicrobial activity against Candida albicans isolate S at 25 ug/ml grown on RPMI 1640 medium after 48 hrs by disk diffusion method; assay type: functional; outline: as §2
# Candida albicans [21] = test: Antimicrobial activity against Candida albicans after 48 hrs by broth microdilution method; assay type: functional
# [22] = system: Meyerozyma guilliermondii; test: Antimicrobial activity against Candida guilliermondii after 48 hrs by Etest; assay type: functional
# Candida albicans [23] = test: Antimicrobial activity against Candida albicans isolate R at 25 ug/ml grown on RPMI 1640 medium after 48 hrs by disk diffusion method; assay type: functional; outline: as §2
# Candida albicans [24] = test: Antimicrobial activity against Candida albicans obtained from wound of patient 20 days after admission by EUCAST microdilution method; assay type: functional; settings: 480 h; outline: as §1
# Clavispora lusitaniae = test: Antimicrobial activity against Candida lusitaniae after 24 hrs by M27-A3 method; assay type: functional
# Candida albicans [25] = test: Antimicrobial activity against Candida albicans obtained from urine of patient 29 days after admission by EUCAST microdilution method; assay type: functional; settings: 696 h; outline: as §1
# Candida albicans [26] = test: Antimicrobial activity against Candida albicans isolate R at 25 ug/ml grown on Muller-Hinton agar medium after 24 hrs by disk diffusion method; assay type: functional; outline: as §2
# Candida parapsilosis [27] = test: Antimicrobial activity against Candida parapsilosis after 48 hrs by Etest; assay type: functional; settings: Lodderomyces parapsilosis
# Candida albicans [28] = test: Antimicrobial activity against Candida albicans isolate R at 0.5 ug/ml after 48 hrs by agar dilution method; assay type: functional, organism-based
# Outline: (§4)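 Sabouraud agar wells contained caspofungin 0, 0.5, 1 or 2 µg/ml, or anidulafungin 0, 0.003, 0.125 or 0.5 µg/ml. Isolates were subcultured 2 days on CHROMagar. Suspensions of 1–5 × 10^6 CFU/ml in sterile water were diluted 1,500-fold, and 5 µl (about 3–15 cells) was spread per well. Growth was scored.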
# Debaryomyces hansenii [29] = test: Antimicrobial activity against Candida famata after 24 hrs by M27-A3 method; assay type: functional
# Candida albicans [30] = test: Antimicrobial activity against Candida albicans obtained from hemodialysis catheter tip 35 days after admission by Etest; assay type: functional
# Outline: (§5)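 Etest on RPMI 1640 agar with 2% glucose, performed according to the manufacturer's recommendations.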
# Candida albicans [31] = test: Antimicrobial activity against Candida albicans isolate S at 1 ug/ml grown on Muller-Hinton agar medium after 24 hrs by disk diffusion method; assay type: functional; outline: as §2
# Pichia kudriavzevii [32] = test: Antimicrobial activity against Candida krusei after 48 hrs by 50% endpoint M27-A2 method; assay type: functional
# Candida albicans [33] = test: Antimicrobial activity against Candida albicans isolate R at 1 ug/ml after 48 hrs by agar dilution method; assay type: functional, organism-based; outline: as §3
# Candida albicans [34] = test: Antimicrobial activity against Candida albicans isolate R at 5 ug/ml grown on RPMI 1640 medium after 48 hrs by disk diffusion method; assay type: functional; outline: as §2
# Candida tropicalis [35] = test: Antimicrobial activity against Candida tropicalis after 48 hrs by Etest; assay type: functional
# Nakaseomyces glabratus [36] = test: Antimicrobial activity against Candida glabrata after 48 hrs by 80% endpoint M27-A2 method; assay type: functional
# Candida albicans [37] = test: Antimicrobial activity against Candida albicans isolate S obtained from blood culture of patient 4 days after admission by EUCAST microdilution method; assay type: functional; settings: 96 h; outline: as §1
# Candida albicans [38] = test: Antimicrobial activity against Candida albicans isolate R at 5 ug/ml grown on RPMI 1640 medium after 24 hrs by disk diffusion method; assay type: functional; outline: as §2
# Candida albicans [39] = test: Antimicrobial activity against Candida albicans isolate R at 25 ug/ml grown on Muller-Hinton agar medium after 48 hrs by disk diffusion method; assay type: functional; outline: as §2
# Candida albicans [40] = test: Antimicrobial activity against Candida albicans isolate C at 0.5 ug/ml after 48 hrs by agar dilution method; assay type: functional, organism-based; outline: as §4
# Candida albicans [41] = test: Antimicrobial activity against Candida albicans isolate R at 5 ug/ml grown on Muller-Hinton agar medium after 24 hrs by disk diffusion method; assay type: functional; outline: as §2
# Candida albicans [42] = test: Antimicrobial activity against Candida albicans isolate R after 48 hrs by Etest; assay type: functional; outline: as §5
# Candida albicans [43] = test: Antimicrobial activity against Candida albicans isolate S at 1 ug/ml grown on RPMI 1640 medium after 24 hrs by disk diffusion method; assay type: functional; outline: as §2
smiles,measurement,setting,value
CC[C@H](C)C[C@H](C)CCCCCCCCC(=O)N[C@H]1C[C@@H](O)[C@@H](NCCN)NC(=O)[C@@H]2[C@@H](O)CCN2C(=O)[C@H]([C@H](O)CCN)NC(=O)[C@H]([C@H](O)[C@@H](O)c2ccc(O)cc2)NC(=O)[C@@H]2C[C@@H](O)CN2C(=O)[C@H]([C@@H](C)O)NC1=O [CASPOFUNGIN],MIC90,Candida tropicalis [1],0.06 µg/mL
same,MIC,Candida albicans [2],1 µg/mL
same,MIC90,Pichia kudriavzevii [3],1 µg/mL
same,MIC90,[4],1 µg/mL
same,MIC,Candida albicans [5],≤ 0.06 µg/mL
same,MIC90,Debaryomyces hansenii [6],> 8 µg/mL
same,MIC90,Candida tropicalis [7],0.25 µg/mL
same,MIC90,Candida parapsilosis [8],2 µg/mL
same,inhibition zone (IZ),Candida albicans [9],6.2 mm
same,MIC90,Nakaseomyces glabratus [10],0.5 µg/mL
same,MIC90,[11],> 16 µg/mL
same,Activity,Candida albicans [12],Active
same,MIC90,Pichia kudriavzevii [13],1 µg/mL
same,MIC90,Candida tropicalis [14],0.5 µg/mL
same,inhibition zone (IZ),Candida albicans [15],12.4 mm
same,growth inhibition (GI),Candida albicans [16],inactive
same,MIC90,Pichia kudriavzevii [17],0.25 µg/mL
same,MIC90,Candida tropicalis [18],0.5 µg/mL
same,MIC90,Candida albicans [19],0.5 µg/mL
same,inhibition zone (IZ),Candida albicans [20],26.4 mm
same,MIC90,Candida albicans [21],0.25 µg/mL
same,MIC90,[22],> 8 µg/mL
same,inhibition zone (IZ),Candida albicans [23],11.9 mm
same,MIC,Candida albicans [24],0.5 µg/mL
same,MIC90,Clavispora lusitaniae,0.25 µg/mL
same,MIC,Candida albicans [25],0.25 µg/mL
same,inhibition zone (IZ),Candida albicans [26],13.4 mm
same,MIC90,Candida parapsilosis [27],2 µg/mL
same,growth inhibition (GI),Candida albicans [28],inactive
same,MIC90,Debaryomyces hansenii [29],1 µg/mL
same,MIC,Candida albicans [30],32 µg/mL
same,inhibition zone (IZ),Candida albicans [31],12.1 mm
same,MIC90,Pichia kudriavzevii [32],2 µg/mL
same,growth inhibition (GI),Candida albicans [33],inactive
same,inhibition zone (IZ),Candida albicans [34],6.2 mm
same,MIC90,Candida tropicalis [35],0.5 µg/mL
same,MIC90,Nakaseomyces glabratus [36],1 µg/mL
same,MIC,Candida albicans [37],0.25 µg/mL
same,inhibition zone (IZ),Candida albicans [38],8.6 mm
same,inhibition zone (IZ),Candida albicans [39],12.7 mm
same,growth inhibition (GI),Candida albicans [40],Active
same,inhibition zone (IZ),Candida albicans [41],8.8 mm
same,MIC,Candida albicans [42],> 32 µg/mL
same,inhibition zone (IZ),Candida albicans [43],10.7 mm
